# Compound activity: PubChem, The Scripps Research Institute Molecular Screening Center
# Most compounds without a hit are left out; they make up all but 1.7% or so of the library.
# PP5 inh – blocks human protein phosphatase 5 activity; purified PP5c, OMFP substrate fluorescence; inhibition, % at 6.7 µM; 320,000 tested, 0.18% active;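 active = inhibition above the campaign's mean inhibition across all tested compounds plus 3 SD, cut at about 9.5% in these data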;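 note: 0% = DMSO only and 100% = 100 µM cantharidin control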
# EBNA-1 inhibitor – blocks EBNA-1 binding to DNA. 300,000 tested, 0.34% active. inhibition, % at 14.8 µM. AID 1950. EBNA-1 DNA binding, fluorescence polarization; in the data active = inhibition above about 28%
# HCV core dimer – HCV core protein dimerization inhibition | 300,000 tested, 0.33% active | inhibition, % at 5 µM | TR-FRET GST/Flag-core106 dimerization, 1536-well;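 active = inhibition above the mean of all tested compounds plus 3 SD, set per screening campaign, cut at about 45% in these data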
#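 assay system = GST-tagged and Flag-tagged HCV core protein residues 1-106 | controls = unlabelled core106 and no-GST-core106 wells | incubation = compound-protein-antibody incubation 4 h at 22.5 °C | probe or stimulus = Eu donor and XL665 acceptor anti-tag antibodies | read-out = % inhibition based on acceptor/donor emission ratio | signal = TR-FRET 671 and 617 nm emission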
# ZTA counter – blocks Epstein-Barr virus ZTA, an EBNA-1 counter-screen; P03206; ZTA-DNA binding, fluorescence polarization; inhibition, % at 11 µM; 320,000 tested, 0.15% active; in the data active = inhibition above about 33%
# Target sequence (P03206 whole entry, looked up): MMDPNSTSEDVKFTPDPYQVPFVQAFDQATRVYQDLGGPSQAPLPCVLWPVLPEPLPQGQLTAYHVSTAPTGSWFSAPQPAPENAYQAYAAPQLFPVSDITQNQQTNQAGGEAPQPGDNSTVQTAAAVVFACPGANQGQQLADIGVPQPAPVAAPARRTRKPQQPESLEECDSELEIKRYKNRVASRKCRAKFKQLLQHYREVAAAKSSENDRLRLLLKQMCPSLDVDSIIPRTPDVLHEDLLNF
# PP1 counter – blocks human PP1-alpha phosphatase, a PP5 counter-screen. purified PP1alpha, OMFP fluorescence. inhibition, % at 6.7 µM. 320,000 tested, 0.9% active;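 active = inhibition above the mean inhibition of all tested compounds plus 3 SD, computed separately for each screening campaign, cut at about 15% in these data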
# Target sequence (P62136 whole entry, looked up): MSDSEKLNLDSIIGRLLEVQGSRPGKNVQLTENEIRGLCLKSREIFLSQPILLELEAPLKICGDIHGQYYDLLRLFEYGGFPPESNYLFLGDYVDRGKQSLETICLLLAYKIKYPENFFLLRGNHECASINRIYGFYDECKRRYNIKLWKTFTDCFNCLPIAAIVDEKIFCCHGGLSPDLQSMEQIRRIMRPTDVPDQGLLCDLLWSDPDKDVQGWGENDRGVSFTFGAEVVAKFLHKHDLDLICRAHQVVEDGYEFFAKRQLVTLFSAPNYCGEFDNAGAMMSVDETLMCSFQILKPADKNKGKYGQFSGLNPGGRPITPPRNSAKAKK
# PP5 conf – PP5 (human) inhibition, confirmation; shares compounds with PP5 inh; inhibition, % at 6.7 µM; Purified PP5, fluorogenic phosphatase substrate, fluorescence; 460 tested, 22% active; in the data active = inhibition above about 9.5%
# PP1 inh counter – inhibits human PP1 phosphatase in PP5 counter-screen; PP1 enzyme, fluorescent phosphatase substrate; inhibition, % at 6.7 µM; 460 tested, 4% active; shares compounds with PP5 inh; in the data active = inhibition above about 16%
# * = called active by the depositor; . = not tested or not shown.
SMILES,PP5 inh,EBNA-1 inhibitor,HCV core dimer,ZTA counter,PP1 counter,PP5 conf,PP1 inh counter
COc1cc(C=O)ccc1OCCSc1ccc(Cl)cc1,15.2*,-9.8,4.1,-14.1,0.5,-1.1,-1.1
Cc1ccc(NS(=O)(=O)c2ccc(NC(=O)c3cccc(NC(=O)C(C)C)c3)cc2)cc1,9.8*,-25.4,4.7,-4.3,1.4,4.5,1.9
Cc1ccc(S(=O)(=O)NCC(=O)OC(C)C(=O)NC(=O)NC2CCCCC2)cc1C (stereo not given),4.1,.,.,-12.2,2.2,.,.
O=S(=O)(c1ccc(Br)s1)n1cccn1,12.0*,-1.9,-3.5,-12.6,-3.2,-3.2,-4.3
O=C(Cc1ccc(S(=O)(=O)N2CCOCC2)s1)Nc1cc(C(F)(F)F)cc(C(F)(F)F)c1,9.7*,.,.,-7.7,6.7,13.2*,8.6
Cc1ccc(NC(=O)NNS(=O)(=O)c2ccc(Br)cc2)cc1,2.1,7.0,-3.2,-13.6,1.7,.,.
CCCc1ccc(Oc2cn[nH]c2-c2ccc(O)cc2O)cc1,10.0*,-10.9,1.4,-2.1,5.9,4.2,6.6
CCN(CC)CCCN(C(=O)c1ccc(Br)cc1)c1nc(-c2ccc(OC)cc2)cs1,3.5,4.6,1.9,18.1,4.8,.,.
CC(C)(C)P(=O)(CO)c1ccccc1 (stereo not given),10.8*,4.1,4.8,-7.8,-2.2,-2.7,-3.9
COc1ccc(OCCNC(=O)c2cccc(Oc3ccc(C(F)(F)F)cc3[N+](=O)[O-])c2)cc1,10.5*,-1.6,11.3,6.1,2.7,2.6,-2.6
Cc1cc2cc(CNC(=O)c3ccco3)ccc2n1C,2.4,-0.5,24.0,5.3,8.6,.,.
COC(CNC(=O)c1ccc(CS(=O)(=O)c2ccccc2)o1)OC,13.9*,6.9,0.9,-1.2,1.5,-3.2,-4.4
CCCCCCCC(=O)OCC(=O)[C@@]1(O)CC[C@H]2[C@@H]3CCC4=CC(=O)CC[C@]4(C)[C@H]3[C@@H](O)C[C@@]21C,11.1*,8.7,23.0,-9.2,-8.7,2.5,3.5
C=CCN1C=C2C(=O)C(C)(OC(=O)CCC(=O)OC)C(=O)C(Br)=C2C=C1c1ccc(OC)cc1 (stereo not given),11.9*,6.8,9.5,20.1,6.5,37.8*,17.7*
O=C1C(Nc2ccccc2)=C(N2CCCCC2)C(=O)c2ccccc21,10.5*,0.2,13.1,-5.2,1.7,32.7*,-0.5
CCOC(=O)c1nn(-c2ccc(F)cc2)c(=O)c2c(N)scc12,3.0,5.4,0.4,7.3,-2.3,.,.
CC(C)c1cc(C(=O)N/N=C/c2c[nH]c3ccccc23)n[nH]1,9.8*,4.5,-5.7,4.3,-1.5,-5.6,-3.1
CCOC(=O)CNC(=O)c1cc(C)oc1C,14.2*,-1.2,0.2,-8.5,-2.3,-0.2,-1.3
CCCCCCNC(=O)CCCCCNS(=O)(=O)c1ccc(Br)cc1,3.1,-4.9,0.1,-6.4,-0.9,.,.
COc1ccccc1N1CCN(c2nc(C)nc3c2oc2ccccc23)CC1,10.4*,2.0,6.8,-7.3,1.2,0.9,-0.1
O=C(CSc1nnc(-c2cccs2)o1)NCC1CN(Cc2ccccc2)CCO1 (stereo not given),19.2*,-2.1,-6.2,3.9,-1.4,-3.6,-6.0
CC(=O)Nc1nnc(-c2ccc3c(c2)CCCC3)o1,0.5,9.7,0.6,7.8,-0.8,.,.
CC(C1CCN(Cc2cn(C)nc2-c2cccc(Cl)c2)CC1)N1CCOCC1 (stereo not given),-1.3,5.5,-4.2,-2.7,-1.0,.,.
CCO/C(=C/c1sc2ccc(OC)cc2[n+]1CCCS(=O)(=O)[O-])CC,2.2,-11.3,0.0,-21.4,1.4,.,.
COC(=O)c1cc(-c2ccc(C)o2)nc2ccccc12,-1.6,10.6,13.7,14.2,1.7,.,.
SMILES,PP5 inh,EBNA-1 inhibitor,HCV core dimer,ZTA counter,PP1 counter,PP5 conf,PP1 inh counter
COc1ccc(CCNC(=O)C(=O)NCC2CCCN2S(=O)(=O)c2ccccc2)cc1OC (stereo not given),1.6,-15.7,-0.8,-20.8,2.0,.,.
O=C(CN1C(=O)NC(c2ccccc2)(c2ccccc2)C1=O)Nc1cccnc1Cl,11.8*,5.0,2.9,5.3,-1.1,-4.8,-3.6
Cc1c(N=c2c(=O)c3ccccc3c2=O)c(=O)n(-c2ccccc2)n1C,12.7*,-2.1,-7.3,-0.1,2.4,34.6*,12.3
CCOC(=O)C1CCCN(CC(O)COc2ccc(OC)cc2C(C)(C)C)C1 (stereo not given),10.7*,-9.1,0.3,-10.8,1.2,0.2,-3.8
O=C(c1ccc(C(F)(F)F)cc1)c1c[nH]c(C(=O)NCCCn2ccnc2)c1,11.9*,-2.2,-2.9,-14.6,-2.5,-2.1,-3.2
FC(F)C(F)(F)C(F)(F)C(F)(F)c1cc(-c2ccccc2)n[nH]1,10.8*,-2.5,2.2,-4.8,-4.2,9.7*,9.6
COc1ccc(C2=NN(C(=O)CN3CCCCC3)C(c3ccc(OC)cc3)C2)cc1 (stereo not given),16.5*,-16.4,0.9,-17.9,-0.3,-2.8,-4.5
CNC(=O)C1Cc2ccccc2CN1S(=O)(=O)c1cccs1 (stereo not given),-2.9,4.5,-0.3,-8.4,-1.4,.,.
Cc1ccc(NC(=O)COc2cccc(Oc3ccccc3)c2)cc1S(=O)(=O)N1CCOCC1,0.8,.,.,22.6,-1.6,.,.
C/C=C\C(=O)Nc1cccc(C2=NOC3(C2)C[C@H](C(N)=O)N(C(=O)/C=C/CC)C3)c1 (stereo not given in full),-1.7,8.6,-4.2,8.7,-4.0,.,.
Nc1c(C(=O)NCc2ccc3c(c2)OCO3)c2nc3ccccc3nc2n1CCCN1CCOCC1,9.7*,-0.6,-6.8,7.0,4.2,13.3*,4.1
COc1ccc(-c2n[nH]c(C)c2-c2ccc(Cl)cc2)c(O)c1OC,10.2*,-6.6,5.9,1.2,5.5,3.6,5.2
CCOC(=O)c1nn(-c2ccc(C)cc2)c(=O)c2c(N)scc12,10.0*,7.7,-3.0,1.3,3.9,22.6*,-2.9
O=C(OCC(=O)c1ccc(S(=O)(=O)N2CCCC2)cc1)C1=COCCO1,0.0,20.3,26.9,10.4,0.1,.,.
COc1ccccc1C(=O)NCCNc1ccc([N+](=O)[O-])cc1Cl,4.0,-6.8,-0.6,7.6,1.6,.,.
Cc1cc(NS(=O)(=O)c2ccc(Nc3nc(-c4ccc(C)c(C)c4)cs3)cc2)no1,10.8*,13.7,22.6,11.9,3.7,5.4,9.1
COc1ccc(C2/C(=C(/O)c3ccc(C)cc3)C(=O)C(=O)N2c2ccccn2)cc1 (stereo not given),-0.7,8.4,3.1,10.1,4.7,.,.
COc1cccc2[nH]c3ccccc3c(=O)c12,0.7,9.3,4.5,-9.8,-3.5,.,.
COc1ccc(CCn2c(C)nc3ccccc3c2=O)cc1OC,0.8,11.0,-1.5,10.4,-0.4,.,.
COc1cccc(N2CC(C(=O)Nc3nnc(SCc4ccccn4)s3)CC2=O)c1 (stereo not given),3.1,-4.1,4.8,-3.6,-0.7,.,.
O=C(OCC(=O)N1CCCC1=O)c1ccc(O)cc1O,-4.2,-4.8,-0.2,7.4,-4.8,.,.
CCN(CC)C(=S)SCC(=O)Nc1nc(-c2ccccc2)c(-c2ccccc2)o1,2.7,0.4,23.8,-4.2,15.0,.,.
